This passage reports IC50 results from ChEMBL document CHEMBL1146873, “3-demethoxy-3-glycosylaminothiocolchicines: Synthesis of a new class of putative muscle relaxant compounds” (J Med Chem, 2006).

The IC50 is the point on the concentration scale where inhibition reaches its midpoint.

Experiment [1] in a line: Displacement of [3H]strychnine from strychnine-sensitive glycine receptor in rat spinal cord. (In general: Loss of bound radioactivity is the signal in a displacement assay; it reports binding, not function.)
The target of experiment [2] is GABA-A receptor; anion channel. As to the kind of experiment: Displacement of [3H]muscimol from GABA-A receptor in Sprague-Dawley rat spinal cord. It counts as protein-complex assay. A digest of the protocol: (§1)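 Synaptic membranes from adult rat tissue (cerebral cortex or spinal cord–brainstem) incubated with 5 nM [3H]muscimol plus increasing competitor concentrations in 50 mM Tris-citrate, pH 7.1, 30 min at 4 °C. Bound ligand separated by rapid filtration through glass fiber filters, three washes with ice-cold buffer, scintillation counting. Nonspecific binding defined with 200 µM unlabeled GABA. Mean of three experiments in triplicate.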

In experiment [3] the target is GABA-A receptor; anion channel. As to the kind of experiment: Displacement of [3H]muscimol from GABA-A receptor in Sprague-Dawley rat cerebral cortex. It counts as tissue-based. A digest of the protocol: as §1

For the molecule `COc1c(N)cc2c(c1OC)-c1ccc(SC)c(=O)cc1[C@@H](NC(C)=O)CC2`, the 50% inhibitory concentration (IC50) in experiment [1] was 39.9 µM; in experiment [2], 1.9 µM; in experiment [3] it was 5.4 µM.

`COc1c(N[C@H]2O[C@@H](C)[C@H](O)[C@@H](O)[C@H]2O)cc2c(c1OC)-c1ccc(SC)c(=O)cc1[C@@H](NC(C)=O)CC2`: the IC50 was 4.6 µM in experiment [1], 3.8 µM in experiment [2] and greater than 100 µM in experiment [3].

In the case of `COc1c(NC2OC[C@@H](O)[C@H](O)[C@H]2O)cc2c(c1OC)-c1ccc(SC)c(=O)cc1[C@@H](NC(C)=O)CC2` (some centres undefined), the IC50 in experiment [1] stood at 3.3 µM; in experiment [2], 3.3 µM; in experiment [3] it was 7 µM.

Regarding `COc1c(N[C@@H]2O[C@@H](C)[C@@H](O)[C@@H](O)[C@@H]2O)cc2c(c1OC)-c1ccc(SC)c(=O)cc1[C@@H](NC(C)=O)CC2`, the IC50 was found to be 4.2 µM in experiment [1], 5.9 µM in experiment [2] and 10.5 µM in experiment [3].

Regarding `COc1c(N[C@@H]2O[C@H](CO)[C@@H](O)[C@H](O)[C@@H]2O)cc2c(c1OC)-c1ccc(SC)c(=O)cc1[C@@H](NC(C)=O)CC2`, the figures for the IC50 in experiment [1], in experiment [2] and in experiment [3] were 13.1 µM, 11.3 µM and greater than 100 µM, respectively.

For `COc1c(NC2OC[C@@H](O)[C@H](O)[C@@H]2O)cc2c(c1OC)-c1ccc(SC)c(=O)cc1[C@@H](NC(C)=O)CC2` (some centres undefined), the IC50 was 4.1 µM in experiment [1], 4 µM in experiment [2] and 9.7 µM in experiment [3].

With `COc1c(NC2OC[C@@H](O)[C@@H](O)[C@@H]2O)cc2c(c1OC)-c1ccc(SC)c(=O)cc1[C@@H](NC(C)=O)CC2` (some centres undefined), the values for the IC50 in experiment [1], in experiment [2] and in experiment [3] were 8.6 µM, 10.5 µM and 17.7 µM, respectively.

On to `COc1c(NC2O[C@H](CO)[C@@H](O)[C@H](O)[C@H]2O)cc2c(c1OC)-c1ccc(SC)c(=O)cc1[C@@H](NC(C)=O)CC2` (some centres undefined), for which the IC50 amounted to 10.6 µM in experiment [1], 11.3 µM in experiment [2] and 18 µM in experiment [3].

`NCC(=O)O` [GLYCINE] returned an IC50 in experiment [1] of 15.8 µM.

Take `O=C1C[C@@H]2OCC=C3CN4CC[C@]56c7ccccc7N1[C@H]5[C@H]2[C@H]3C[C@H]46` [STRYCHNINE]: the IC50 in experiment [1] amounted to 0.014 µM.

`COc1c(O[C@@H]2O[C@H](CO)[C@@H](O)[C@H](O)[C@H]2O)cc2c(c1OC)-c1ccc(SC)c(=O)cc1[C@@H](NC(C)=O)CC2` [THIOCOLCHICOSIDE]: the figures for the IC50 in experiment [1], in experiment [2] and in experiment [3] were 1.5 µM, 1.9 µM and 3.4 µM, respectively.
